Screens as filed in PubChem.
The list is not random: actives were taken first. Their share in the collection is about 1.1%.
Tb MetRS inh = Trypanosoma brucei MetRS inhibition | 0.4% of 360,000 active | inhibition, % at 11.9 µM | purified T. brucei MetRS, ATP depletion, Kinase-Glo luminescence;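 active = inhibition above a per-plate cutoff of the control wells' mean inhibition plus 3 SD, cut at about 5.5% in these data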
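Test system – parasite MetRS enzyme · Reagent – substrates ATP, L-methionine and bulk Escherichia coli tRNA · Doses – 11.9 µM compound single dose, 0.9% DMSO · Times – 15 min enzyme-compound preincubation, 2 h reaction, 10 min detection, 25 °C · Signal – Kinase-Glo luminescence, ATP depletion format · Controls – DMSO-only wells as low control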
A1 inh = inhibitors of the anti-apoptotic protein A1, read as caspase activation; MEF A1-2A-BIM cells, Caspase-Glo 3/7 luminescence, 3 h; percent of clofoctol response, vehicle zero; AID 2462; 0.066% of 330,000 active; caspase activation, % (no concentration beside the values);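 active = over half of replicate activation scores above 10%, or exactly half above 10 with the replicate mean above 10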
GC-B act = GC-B (human) receptor activation; HEK293-GC-B cells, CNP EC30, cGMP TR-FRET; 0% at EC30 CNP, 100% saturating CNP; activation, % at 10 µM; 0.11% of 370,000 active;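 active = activation at 10 µM reaching about 35% in either raw or pattern-adjusted values, limit read from the data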
SKN-1 block = C. elegans SKN-1 inhibition; C. elegans VP596 Pgst-4::GFP/RFP ratio, acrylamide-induced, 24 h; inhibition, % at 21.8 µM; 0.49% of 360,000 active; AID 624304;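 active = interference check ratio from 0.5 to 1.5 plus GFP to RFP signal ratio inhibition reaching or exceeding a fixed threshold, cut at about 30% in these data, passing the limit was not always enough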
NPR1 activator = GC-A (human) enzyme activation; P16066; HEK293 GC-A cells, cGMP TR-FRET, EC30 ANP; 0% at EC30 ANP, 100% saturating ANP; activation, % at 10 µM; 0.14% of 370,000 active; in the data active = activation above about 40%
Target sequence (P16066 whole entry, looked up): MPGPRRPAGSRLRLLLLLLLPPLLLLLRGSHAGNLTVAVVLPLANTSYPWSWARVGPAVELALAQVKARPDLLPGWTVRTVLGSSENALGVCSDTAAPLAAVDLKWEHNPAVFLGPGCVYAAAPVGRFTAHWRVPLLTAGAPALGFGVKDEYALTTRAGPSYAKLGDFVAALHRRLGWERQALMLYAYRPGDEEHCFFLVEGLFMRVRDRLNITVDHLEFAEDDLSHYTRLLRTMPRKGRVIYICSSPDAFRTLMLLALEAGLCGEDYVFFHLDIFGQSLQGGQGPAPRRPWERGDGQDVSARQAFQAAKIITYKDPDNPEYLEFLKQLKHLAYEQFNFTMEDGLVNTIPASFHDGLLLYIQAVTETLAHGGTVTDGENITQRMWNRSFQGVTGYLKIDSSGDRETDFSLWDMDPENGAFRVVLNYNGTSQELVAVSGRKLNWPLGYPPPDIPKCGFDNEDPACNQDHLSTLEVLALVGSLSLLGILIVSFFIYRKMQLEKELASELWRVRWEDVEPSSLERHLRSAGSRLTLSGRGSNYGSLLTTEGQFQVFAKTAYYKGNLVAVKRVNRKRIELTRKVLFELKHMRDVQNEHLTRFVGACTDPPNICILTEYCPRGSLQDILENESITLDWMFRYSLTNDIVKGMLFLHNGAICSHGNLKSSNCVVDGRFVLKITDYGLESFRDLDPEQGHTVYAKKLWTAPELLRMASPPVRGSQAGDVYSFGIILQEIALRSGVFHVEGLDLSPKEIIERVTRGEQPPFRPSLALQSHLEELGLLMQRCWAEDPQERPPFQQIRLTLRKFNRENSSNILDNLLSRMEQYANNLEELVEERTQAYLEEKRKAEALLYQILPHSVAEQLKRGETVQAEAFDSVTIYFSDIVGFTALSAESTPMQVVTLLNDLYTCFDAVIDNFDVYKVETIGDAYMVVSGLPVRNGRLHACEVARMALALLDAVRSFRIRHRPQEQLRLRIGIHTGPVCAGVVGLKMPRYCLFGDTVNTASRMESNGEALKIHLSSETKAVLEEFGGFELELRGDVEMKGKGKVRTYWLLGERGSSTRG
MT1-MMP act inh = blocks activation of human MT1-MMP; AID 651647; 0.061% of 360,000 active; GFP/RFP ratio change, % at 20 µM; HT1080 RFP-PRO-GFP cells, GFP/RFP ratio fluorescence, overnight; percent of plate control window, DMSO zero; P50281;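 active = GFP/RFP ratio change of at least 30% with cell ATP level not reduced by more than half and red fluorescence within 50% of control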
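Compound: 20 µM single dose, 1% DMSO / System: HT1080 RFP-PRO-GFP cells / Controls: DMSO and RFP-L50D-GFP cell wells / Read-out basis: GFP/RFP fluorescence ratio / Schedule: overnight compound exposure at 37 °C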
Of the large screens only hits and unclear results are named; the others gave an inactive call.

Cc1ccc(S(=O)(=O)ON2C(=O)c3ccccc3C2=O)c(C)c1	GC-B act 46, NPR1 activator 41
CC(C)(C)N(Cc1ccccc1)C(=O)COC(=O)CNC(=O)c1ccco1	A1 inh 16
Cc1c(N=C2C=CC(=O)c3ccccc32)c(=O)n(-c2ccccc2)n1C	NPR1 activator 73 (no result: A1 inh)
CC1(C)c2cc(O)ccc2OC1N1CCOCC1 (stereo not drawn)	A1 inh 9.5
Clc1ccc(Cc2noc(-c3cccs3)n2)cc1	SKN-1 block 82
COc1cc2c(cc1NC(=O)c1cccnc1)CCCC2	SKN-1 block 38
O=C(CSc1nnc(-c2ccncc2)o1)Nc1ccc(F)c(F)c1	A1 inh 21
Cc1ccc2sc(NC(=O)C3CC3)nc2c1C	NPR1 activator 55.3
O=C(Nc1ccc(Cl)cc1)O[C@@H]1CC[C@@]23CCCN2C(=O)CCC[C@H]3C1	none (no result: Tb MetRS inh, A1 inh, SKN-1 block, MT1-MMP act inh)
CC(=O)Nc1cc(C(F)(F)F)ccc1OCC1CCCO1 (stereo not drawn)	SKN-1 block 37
NC(=O)CC(NC(=O)Cc1cccc2ccccc12)c1ccc(N2CCC(N3CCCCC3)CC2)c([N+](=O)[O-])c1 (stereo not drawn)	SKN-1 block 46
COc1cccc(-c2noc(-c3ccoc3C)n2)c1	SKN-1 block 56
S=C(NCc1ccc(Cl)cc1)OC1CCC12CCC(c1ccccc1)CC2 (stereo not drawn)	none (no result: Tb MetRS inh, A1 inh, SKN-1 block, MT1-MMP act inh)
COc1cccc(-c2nnc3sc(-c4ccc(Br)o4)nn23)c1	none (no result: Tb MetRS inh, A1 inh, SKN-1 block, MT1-MMP act inh)
O=C1CCC[C@H]2C[C@H](NCc3cccc(I)c3)CC[C@]23CCCN13	none (no result: Tb MetRS inh, A1 inh, SKN-1 block, MT1-MMP act inh)
Cc1nn(CCC(=O)NNC(=O)Nc2ccc(F)cc2)c(C)c1[N+](=O)[O-]	none (no result: Tb MetRS inh, A1 inh, SKN-1 block, MT1-MMP act inh)
O=C(Nc1ccccc1Cl)c1cc(C2CCCN(C(=O)OCCF)C2)on1 (stereo not drawn)	SKN-1 block 37 (no result: A1 inh)
N/C(=N\OC(=O)CSc1ccccc1)c1ccc([N+](=O)[O-])cc1	SKN-1 block 54
O=C(NCC(=O)N1CCOCC1)c1ccc(Cl)c(Cl)c1	SKN-1 block 37
Cc1ccc(-c2cc(C(F)(F)F)n3nc(C(=O)N4CCN5CCCC5C4)cc3n2)cc1 (stereo not drawn)	none
Oc1ccc(C=Nc2ccccc2-c2nc3ccccc3[nH]2)cc1	GC-B act 45
O=C(CCCC1=NS(=O)(=O)c2ccccc2N1)NCCc1ccc(Cl)cc1	none
Cc1ccc(Nc2c(-c3ccc(C)o3)nc3cnccn23)cc1	GC-B act 40
Cc1ccc(/C=C/c2nnc(-c3cccs3)o2)cc1	none (no result: MT1-MMP act inh)
COc1ccc(/C=C2\CC3(OC(=O)c4ccc(F)cc4)CCCN2C3)cc1 (stereo not drawn)	none (no result: Tb MetRS inh, A1 inh, SKN-1 block, MT1-MMP act inh)
O=C(Nc1ccc(Br)cc1)OC1CC2CC1[C@H]1CCCCN1[C@H]2Cc1ccccc1 (stereo partly drawn)	none (no result: Tb MetRS inh, A1 inh, SKN-1 block, MT1-MMP act inh)
CN(CCC(=O)c1ccccc1)CCC(=O)c1ccccc1	NPR1 activator 63
COc1ccc(C2C(C(=O)Nc3cc(OC)c(OC)c(OC)c3)CCC(=O)N2c2ccc(OC)cc2)cc1 (stereo not drawn)	none (no result: Tb MetRS inh, A1 inh, SKN-1 block, MT1-MMP act inh)
COc1cccc(-c2cccc(NC(=O)C3CCN(C4CCOCC4)CC3)c2)c1	none (no result: A1 inh)
COc1ccc(N2CCN(CCCNC(=O)CCOC(C)(C)C)CC2)cc1	none (no result: Tb MetRS inh, A1 inh, SKN-1 block, MT1-MMP act inh)
COc1ccc2cc3cc(C(=O)N4CC(C)CC(C)C4)oc3nc2c1 (stereo not drawn)	none (no result: GC-B act, NPR1 activator)
CC(=O)Nc1ccc(S(=O)(=O)NCCNS(=O)(=O)c2ccc(NC(C)=O)cc2)cc1	none
Nc1nc(-c2ccc(Br)cc2)cs1	none
CCC(=O)N1c2ccc(S(=O)(=O)CCC(=O)NC3CCCC3)cc2CC1C (stereo not drawn)	none
O=C(CN1C(=O)CCC1=O)Nc1nc2c(F)cc(F)cc2s1	none
COCCCNC(=O)C[C@@H]1C(=O)N2CCCC3=C2[C@@]1(C(=O)OC)CCCC3	none (no result: Tb MetRS inh, A1 inh, SKN-1 block, MT1-MMP act inh)
CC1CCN(S(=O)(=O)c2ccc(C(=O)N3CCOCC3)cc2)CC1	SKN-1 block 39
COc1cccc(-c2nc(-c3cccs3)no2)c1	SKN-1 block 46
O=S1(=O)c2c(NCc3ccco3)cccc2Oc2ccccc2CN1Cc1cn(Cc2cccc(F)c2)nn1	none (no result: Tb MetRS inh, A1 inh, SKN-1 block, MT1-MMP act inh)
O=c1c([N+](=O)[O-])c(Cl)c2ccccc2n1Cc1ccccc1	none (no result: Tb MetRS inh, A1 inh, SKN-1 block, MT1-MMP act inh)
Cc1cc(C)c(S(=O)(=O)ON2C(=O)c3ccccc3C2=O)cc1C	GC-B act 36
CC(C)(C)c1ccc2c(c1)C(=O)c1ccccc1C2=O	none
CC(=O)Nc1ccc(NC(=O)c2cc(-c3cc(F)ccc3OCC3CCCO3)n[nH]2)cc1 (stereo not drawn)	none (no result: A1 inh)
COc1ccc(NC(=O)c2cc(-c3cc(F)ccc3OC)n[nH]2)c(C)c1	GC-B act 71, NPR1 activator 55 (no result: A1 inh)
CCC[C@H]1[C@@H](OC(=O)N2CCN(c3ccccc3)CC2)CC[C@@]23CCCN2C(=O)CCC[C@@H]13	none (no result: Tb MetRS inh, A1 inh, SKN-1 block, MT1-MMP act inh)
O=[N+]([O-])c1c(Nc2ccccn2)cc(Cl)c2nonc12	GC-B act 43, NPR1 activator 50
CSc1ccc(Cl)c(C(=O)OCC(=O)NCc2ccco2)c1	none
S=C(NCc1ccncc1)Nc1ccc(Cl)c(Cl)c1	none
Oc1ccc(-c2[nH]ncc2-c2ccc(Br)cc2)c(O)c1	NPR1 activator 67
C=CCN1C=C/C(=C\C=C(C#N)C#N)c2ccccc21	SKN-1 block 35.2
CCOC(=O)c1cc(-c2csc(COc3ccccc3)n2)on1	NPR1 activator 67
CN1CCN(/N=C/c2ccc(OCc3ccccc3)cc2)CC1	A1 inh inconclusive, SKN-1 block 50
CCNC(=S)N/N=C/c1cn(Cc2ccc(F)cc2)c2ccccc12	GC-B act 42
COCCOC(=O)c1[nH]c2c(c1C)C(=O)CC(c1cccs1)C2 (stereo not drawn)	none (no result: A1 inh)
Clc1ccc(-c2cn3cccnc3n2)cc1Cl	SKN-1 block 42
O=C(Nc1ccc(-c2nc3ncccc3o2)cc1)c1ccc(Br)o1	SKN-1 block 38
O=C(Nc1nc2c(Cl)c(Cl)ccc2s1)C1CC1	NPR1 activator 57.1
Cc1[nH]c2ccccc2c1N=Nc1ccc(F)cc1	SKN-1 block 87
Cc1[nH]c2ccccc2c1C(=O)c1cc(Cc2ccccc2)sc1N	NPR1 activator 48 (no result: A1 inh)
Cc1ccc(C)c(NC(=O)/C(C#N)=C/c2ccc[nH]2)c1	SKN-1 block 37
O=C(Nc1ccc(F)cc1F)C1CCN(c2nnc(-n3cccc3)s2)CC1	none (no result: Tb MetRS inh, A1 inh, SKN-1 block, MT1-MMP act inh)
